{"source": "ChEMBL document CHEMBL1157608", "about": "“The discovery of 4-{1-[({2,5-dimethyl-4-[4-(trifluoromethyl)benzyl]-3-thienyl}carbonyl)amino]cyclopropyl}benzoic acid (MK-2894), a potent and selective prostaglandin E2 subtype 4 receptor antagonist” (J Med Chem, 2010)", "key": {"[1]": {"molecular_target": "T1, Prostaglandin E2 receptor EP1 subtype (Homo sapiens, UniProt P34995)", "T1 sequence (P34995 whole entry)": "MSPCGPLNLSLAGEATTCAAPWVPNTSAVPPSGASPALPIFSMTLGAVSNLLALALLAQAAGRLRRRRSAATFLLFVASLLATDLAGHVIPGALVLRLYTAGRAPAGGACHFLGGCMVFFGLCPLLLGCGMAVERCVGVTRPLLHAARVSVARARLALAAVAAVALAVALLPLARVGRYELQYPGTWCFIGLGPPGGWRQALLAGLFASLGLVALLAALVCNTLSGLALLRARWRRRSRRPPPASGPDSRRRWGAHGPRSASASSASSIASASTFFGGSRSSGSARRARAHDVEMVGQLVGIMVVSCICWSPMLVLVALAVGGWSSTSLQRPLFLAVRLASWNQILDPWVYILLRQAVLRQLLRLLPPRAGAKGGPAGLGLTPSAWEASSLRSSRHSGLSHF", "assay": "Displacement of [3H]PGE2 from human EP1 receptor expressed in HEK293-EBNA cells by scintillation counting", "type": "cell-based", "summary_of_the_method": "(§1)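 Radioligand binding on membranes from HEK 293(EBNA) clonal lines overexpressing each prostanoid receptor, using the respective 3H-prostaglandin or thromboxane ligand; EP4 binding also run with 10% human serum; Ki as means of at least three experiments (rEP2, rEP3 n = 1).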"}, "[2]": {"molecular_target": "T2, Prostaglandin D2 receptor (Homo sapiens, UniProt Q13258)", "T2 sequence (Q13258 whole entry)": "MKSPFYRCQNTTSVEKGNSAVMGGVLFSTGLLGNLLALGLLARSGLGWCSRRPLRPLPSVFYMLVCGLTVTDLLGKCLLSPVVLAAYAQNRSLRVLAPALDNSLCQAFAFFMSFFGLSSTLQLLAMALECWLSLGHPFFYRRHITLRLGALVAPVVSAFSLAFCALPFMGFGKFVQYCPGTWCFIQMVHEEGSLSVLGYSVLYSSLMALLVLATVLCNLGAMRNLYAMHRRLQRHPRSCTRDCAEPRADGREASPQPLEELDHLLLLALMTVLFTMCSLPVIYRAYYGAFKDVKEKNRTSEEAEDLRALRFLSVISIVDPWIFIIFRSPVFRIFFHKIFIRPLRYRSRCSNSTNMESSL", "assay": "Displacement of [3H]PGD2 from human DP1 receptor expressed in HEK293-EBNA cells by scintillation counting", "type": "cell-based", "summary_of_the_method": "as §1"}, "[3]": {"assay": "Volume of distribution at steady state in C57BL/6 mouse at 20 mg/kg, po and 5 mg/kg, iv", "type": "ADME, organism-based", "settings": "in vivo, read-out: Vdss", "summary_of_the_method": "(§2)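 Overnight-fasted animals dosed po in 0.5% methocel or iv in 60% PEG 200; plasma from serial blood samples stored at -10 °C, protein-precipitated with equal volume acetonitrile/0.1% formic acid, analysed by LC/MS/MS with internal standard against spiked blank-plasma standards; Cmax from po data, half-life from iv data.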"}, "[4]": {"molecular_target": "T3, Prostaglandin E2 receptor EP4 subtype (Homo sapiens, UniProt P35408)", "T3 sequence (P35408 whole entry)": "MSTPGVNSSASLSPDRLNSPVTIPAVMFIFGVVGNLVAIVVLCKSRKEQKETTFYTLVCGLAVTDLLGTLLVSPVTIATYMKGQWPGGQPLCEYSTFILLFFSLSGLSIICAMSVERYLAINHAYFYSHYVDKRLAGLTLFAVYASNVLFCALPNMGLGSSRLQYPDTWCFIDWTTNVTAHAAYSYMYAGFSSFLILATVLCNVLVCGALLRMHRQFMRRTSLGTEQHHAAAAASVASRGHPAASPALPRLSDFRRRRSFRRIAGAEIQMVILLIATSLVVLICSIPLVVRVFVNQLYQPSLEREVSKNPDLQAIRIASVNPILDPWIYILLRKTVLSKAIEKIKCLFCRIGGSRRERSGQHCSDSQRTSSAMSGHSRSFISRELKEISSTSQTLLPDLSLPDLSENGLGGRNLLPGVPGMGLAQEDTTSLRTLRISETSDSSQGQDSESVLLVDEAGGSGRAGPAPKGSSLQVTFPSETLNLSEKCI", "assay": "Displacement of [3H]PGE2 from human EP4 receptor expressed in HEK293-EBNA cells by scintillation counting", "type": "cell-based", "summary_of_the_method": "as §1"}, "[5]": {"molecular_target": "T4, Prostaglandin D2 receptor 2 (Homo sapiens, UniProt Q9Y5Y4)", "T4 sequence (Q9Y5Y4 whole entry)": "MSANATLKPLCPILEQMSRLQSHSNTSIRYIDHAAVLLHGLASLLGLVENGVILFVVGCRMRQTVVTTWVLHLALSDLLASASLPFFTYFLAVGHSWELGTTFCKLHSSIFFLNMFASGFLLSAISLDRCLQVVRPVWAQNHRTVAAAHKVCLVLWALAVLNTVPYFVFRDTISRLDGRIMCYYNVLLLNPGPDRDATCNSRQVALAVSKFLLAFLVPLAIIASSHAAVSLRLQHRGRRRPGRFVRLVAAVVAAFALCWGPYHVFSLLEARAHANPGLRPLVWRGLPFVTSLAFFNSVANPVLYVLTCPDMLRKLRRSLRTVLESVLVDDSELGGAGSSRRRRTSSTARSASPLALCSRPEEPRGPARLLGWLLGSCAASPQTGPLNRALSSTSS", "assay": "Displacement of [3H]PGD2 from human DP2 receptor expressed in HEK293-EBNA cells by scintillation counting", "type": "cell-based", "summary_of_the_method": "as §1"}, "Cynomolgus monkey": {"test_system": "Cynomolgus monkey", "assay": "Volume of distribution at steady state in cynomolgus monkey at 5 mg/kg, po and 1 mg/kg, iv", "type": "ADME, organism-based, Macaca fascicularis", "settings": "in vivo", "summary_of_the_method": "as §2"}, "Rattus norvegicus [6]": {"organism": "Rattus norvegicus", "assay": "Analgesic activity against complete Freund's adjuvant-induced Sprague-Dawley rat inflammatory pain assessed as inhibition of chronic paw swelling at plasma concentration of 4 nM after 24 hrs", "type": "functional, organism-based", "summary_of_the_method": "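Adjuvant-induced arthritis in rats: CFA injected into primary paw on day 0; oral dosing in 0.5% methocel once daily for 9 days starting day 9; secondary paw swelling measured; plasma levels taken 24 h after final dose; n = 7/group; 1-way ANOVA/Dunnett's vs vehicle.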"}, "[7]": {"molecular_target": "Prostaglandin E2 receptor EP4 subtype (Rattus norvegicus, UniProt P43114)", "sequence (P43114 whole entry)": "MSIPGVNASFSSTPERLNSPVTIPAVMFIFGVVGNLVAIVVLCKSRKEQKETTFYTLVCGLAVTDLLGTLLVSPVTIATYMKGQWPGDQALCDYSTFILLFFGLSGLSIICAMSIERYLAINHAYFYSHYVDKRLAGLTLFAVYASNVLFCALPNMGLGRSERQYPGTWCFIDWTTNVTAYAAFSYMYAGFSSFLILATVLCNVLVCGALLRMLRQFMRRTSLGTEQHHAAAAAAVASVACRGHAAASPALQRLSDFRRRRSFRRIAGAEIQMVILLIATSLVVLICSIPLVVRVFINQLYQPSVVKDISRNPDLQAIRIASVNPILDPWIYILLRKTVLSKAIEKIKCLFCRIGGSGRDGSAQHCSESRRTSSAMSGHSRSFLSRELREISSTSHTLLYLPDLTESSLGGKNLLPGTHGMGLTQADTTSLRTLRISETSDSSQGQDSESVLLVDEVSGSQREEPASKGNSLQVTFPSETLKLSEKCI", "assay": "Displacement of [3H]PGE2 from rat EP4 receptor expressed in HEK293-EBNA cells by scintillation counting", "type": "cell-based", "summary_of_the_method": "as §1"}, "[8]": {"molecular_target": "T3, Prostaglandin E2 receptor EP4 subtype", "assay": "Antagonist activity at human EP4 receptor expressed in HEK293 cells assessed as inhibition of PGE2-induced cAMP accumulation by scintillation proximity assay in presence of 10% human serum", "type": "functional, cell-based", "summary_of_the_method": "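Functional EP4 assay in the same HEK 293(EBNA) clonal line overexpressing human EP4; inhibition of PGE2-induced cAMP accumulation, run in presence of 10% human serum to gauge serum protein binding; IC50 values are means of at least three experiments.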"}, "[9]": {"molecular_target": "T5, Prostaglandin E2 receptor EP3 subtype (Rattus norvegicus, UniProt P34980)", "T5 sequence (P34980 whole entry)": "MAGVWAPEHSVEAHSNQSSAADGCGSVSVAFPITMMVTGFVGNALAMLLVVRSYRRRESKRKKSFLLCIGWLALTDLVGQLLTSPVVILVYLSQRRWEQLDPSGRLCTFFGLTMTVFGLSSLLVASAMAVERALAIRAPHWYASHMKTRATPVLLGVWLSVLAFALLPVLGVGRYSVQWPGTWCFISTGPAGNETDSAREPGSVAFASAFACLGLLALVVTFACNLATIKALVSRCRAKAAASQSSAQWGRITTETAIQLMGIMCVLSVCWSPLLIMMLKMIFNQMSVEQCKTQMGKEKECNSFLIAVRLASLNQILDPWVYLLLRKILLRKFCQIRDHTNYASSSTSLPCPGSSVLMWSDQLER", "assay": "Displacement of [3H]PGE2 from rat EP3 receptor expressed in HEK293-EBNA cells by scintillation counting", "type": "cell-based", "summary_of_the_method": "as §1"}, "[10]": {"assay": "Half life in Beagle dog at 1 mg/kg, iv", "type": "ADME, organism-based, Canis lupus familiaris", "parameters": "dose 1 mg/kg, route intravenous", "settings": "in vivo", "summary_of_the_method": "as §2"}, "[11]": {"assay": "Plasma clearance in C57BL/6 mouse at 20 mg/kg, po and 5 mg/kg, iv", "type": "ADME, organism-based", "summary_of_the_method": "as §2"}, "[12]": {"assay": "Oral bioavailability in Beagle dog at 5 mg/kg", "type": "ADME, organism-based, Canis lupus familiaris", "settings": "in vivo", "summary_of_the_method": "as §2"}, "[13]": {"molecular_target": "T3, Prostaglandin E2 receptor EP4 subtype", "assay": "Activity at EP4 receptor in human whole blood assessed as blockade of inhibition of TNF-alpha-induced IP10 release", "type": "functional, tissue-based", "summary_of_the_method": "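Human whole blood; TNF-alpha-stimulated IP-10 release, suppressed by the selective EP4 agonist L-902688 (used in place of PGE2); antagonism measured as reversal of that suppression; IC50.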"}, "Rattus norvegicus [14]": {"test_system": "Rattus norvegicus", "assay": "Analgesic activity in po dosed Sprague-Dawley rat assessed as inhibition of carrageenan-induced mechanical hyperalgesia"}}, "note": "Active and inactive are the calls of the source. The calls are words filed in the database; no cut-off is given here.", "data": [{"smiles": "Cc1sc(C)c(C(=O)NC2(c3ccc(C(=O)O)cc3)CC2)c1Cc1ccc(C(F)(F)F)cc1", "values": [{"measurement": "Ki", "setting": "[1]", "result": "> 5600", "unit": "nM"}, {"measurement": "Ki", "setting": "[2]", "result": "> 3900", "unit": "nM"}, {"measurement": "Vd", "setting": "[3]", "result": 7.6, "unit": "L/kg"}, {"measurement": "Ki", "setting": "[4]", "result": 0.56, "unit": "nM"}, {"measurement": "Ki", "setting": "[5]", "result": "> 21000", "unit": "nM"}, {"measurement": "Vdss", "setting": "Cynomolgus monkey", "result": 7.9, "unit": "L/kg"}, {"measurement": "Activity", "setting": "Rattus norvegicus [6]", "result": "Active"}, {"measurement": "Ki", "setting": "[7]", "result": 0.7, "unit": "nM"}, {"measurement": "IC50", "setting": "[8]", "result": 2.9, "unit": "nM"}, {"measurement": "Ki", "setting": "[9]", "result": 3300, "unit": "nM"}, {"measurement": "half-life", "setting": "[10]", "result": 8.8, "unit": "h"}, {"measurement": "clearance", "setting": "[11]", "result": 23, "unit": "mL/min/kg"}, {"measurement": "bioavailability", "setting": "[12]", "result": 32, "unit": "%"}, {"measurement": "IC50", "setting": "[13]", "result": 11, "unit": "nM"}, {"measurement": "EC50", "setting": "Rattus norvegicus [14]", "result": 250, "unit": "nM"}, {"measurement": "ED50", "setting": "Rattus norvegicus [14]; po", "result": 0.36, "unit": "mg/kg"}]}]}
